Structures are written as SMILES. Calls of active or inactive are those of the source.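 The calls were made as follows: active = at 10 µM, induced P-selectin expression inhibited by 50% or more; inactive = less than 50% inhibition.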

The source of these data is PubChem BioAssay AID493031 (Broad Institute, 2011).

In the assay the test system is human washed platelets, SFLLRN-induced P-selectin, flow cytometry. Put plainly: reduced P-selectin exposure on PAR1-stimulated platelets – cell-based, human washed platelets, flow cytometry, dry powder, single point (AID 493031). As to conditions: at 10 µM; active compounds read high. An outline of the steps:
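technique = flow cytometry, PE anti-P-selectin staining | test system = donor washed platelets | schedule = compound 20 min, SFLLRN 15 min, staining 20 min | reagent = SFLLRN stimulation | doses = compound at 10 µM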
Take `CCCC(=O)Nc1cccc(NC(=O)c2ccccc2Cl)c1`: the inhibition is 98.3%.
Turning to `CCCC(=O)Nc1cccc(NC(=O)c2cnc3ccccc3c2)c1`, the inhibition was 10.4% (inactive).
With `CCCC(=O)Nc1cccc(NC(=O)c2ccc(S(C)(=O)=O)cc2)c1`, the inhibition was 9.82% (inactive).
Turning to `CCCC(=O)Nc1cccc(NC(=O)c2cccc(S(C)(=O)=O)c2)c1`, the inhibition was 23.9% (inactive).
For the compound `CCCC(=O)Nc1cccc(NC(=O)c2ccccc2C)c1`, the inhibition was 95.8%.
Turning to `CCCC(=O)Nc1cccc(NC(=O)c2ccccc2F)c1`, the inhibition is 97.4%.
Turning to `CCCC(=O)Nc1cccc(NC(=O)c2cccnc2)c1`, the inhibition is 4.33% (inactive).
As to `CCCC(=O)Nc1cccc(NC(=O)c2ccccc2OC)c1`, the inhibition is 46.1% (inactive).
The result for `CCCC(=O)Nc1cccc(NC(=O)c2ccc(OC)cc2)c1` reads 15.3% (inactive); that for `CCCC(=O)Nc1cccc(NC(=O)c2ccc(C)cc2)c1`, 21.8% (inactive); that for `CCCC(=O)Nc1cccc(NC(=O)c2cccc(Oc3ccccc3)c2)c1`, 92%.
The result for `CCCC(=O)Nc1cccc(NC(=O)c2ccc(C(F)(F)F)cc2)c1` reads 21% (inactive).
Next, `CCCC(=O)Nc1cccc(NC(=O)c2cccc(Cl)c2)c1`: 94.1%.
`O=C(Nc1ccccc1)c1ccccc1Br`: the inhibition was 98.5%.
With `CCCC(=O)Nc1cccc(NC(=O)c2cccc(NC(C)=O)c2)c1`, the inhibition is 41% (inactive).
On to `CCCC(=O)Nc1cccc(NC(=O)c2ccco2)c1`, for which the inhibition is 30.5% (inactive).
In the case of `CCCC(=O)Nc1cccc(NC(=O)c2cccc([N+](=O)[O-])c2)c1`, the inhibition was 50.7%.
On to `CCCC(=O)Nc1cccc(NC(=O)c2cccc(-c3ccccc3)c2)c1`, for which the inhibition is 94.4%.
Take `CCCC(=O)Nc1cccc(NC(=O)c2ccc(F)cc2)c1`: the inhibition is 56.9%.
As to `CCCC(=O)Nc1cccc(NC(=O)c2cccc(C#N)c2)c1`, the inhibition was 66.7%.
The result for `CCCC(=O)Nc1cccc(NC(=O)c2ccc(Cl)cc2)c1` reads 73.9%.
